Measurements gathered from unrelated publications.
Compare with care: the assays were run in different laboratories.
Target: Serine/threonine-protein kinase LATS2 (LATS2, Homo sapiens, UniProt Q9NRM7)
One construct used (Q9NRM7 1-1088): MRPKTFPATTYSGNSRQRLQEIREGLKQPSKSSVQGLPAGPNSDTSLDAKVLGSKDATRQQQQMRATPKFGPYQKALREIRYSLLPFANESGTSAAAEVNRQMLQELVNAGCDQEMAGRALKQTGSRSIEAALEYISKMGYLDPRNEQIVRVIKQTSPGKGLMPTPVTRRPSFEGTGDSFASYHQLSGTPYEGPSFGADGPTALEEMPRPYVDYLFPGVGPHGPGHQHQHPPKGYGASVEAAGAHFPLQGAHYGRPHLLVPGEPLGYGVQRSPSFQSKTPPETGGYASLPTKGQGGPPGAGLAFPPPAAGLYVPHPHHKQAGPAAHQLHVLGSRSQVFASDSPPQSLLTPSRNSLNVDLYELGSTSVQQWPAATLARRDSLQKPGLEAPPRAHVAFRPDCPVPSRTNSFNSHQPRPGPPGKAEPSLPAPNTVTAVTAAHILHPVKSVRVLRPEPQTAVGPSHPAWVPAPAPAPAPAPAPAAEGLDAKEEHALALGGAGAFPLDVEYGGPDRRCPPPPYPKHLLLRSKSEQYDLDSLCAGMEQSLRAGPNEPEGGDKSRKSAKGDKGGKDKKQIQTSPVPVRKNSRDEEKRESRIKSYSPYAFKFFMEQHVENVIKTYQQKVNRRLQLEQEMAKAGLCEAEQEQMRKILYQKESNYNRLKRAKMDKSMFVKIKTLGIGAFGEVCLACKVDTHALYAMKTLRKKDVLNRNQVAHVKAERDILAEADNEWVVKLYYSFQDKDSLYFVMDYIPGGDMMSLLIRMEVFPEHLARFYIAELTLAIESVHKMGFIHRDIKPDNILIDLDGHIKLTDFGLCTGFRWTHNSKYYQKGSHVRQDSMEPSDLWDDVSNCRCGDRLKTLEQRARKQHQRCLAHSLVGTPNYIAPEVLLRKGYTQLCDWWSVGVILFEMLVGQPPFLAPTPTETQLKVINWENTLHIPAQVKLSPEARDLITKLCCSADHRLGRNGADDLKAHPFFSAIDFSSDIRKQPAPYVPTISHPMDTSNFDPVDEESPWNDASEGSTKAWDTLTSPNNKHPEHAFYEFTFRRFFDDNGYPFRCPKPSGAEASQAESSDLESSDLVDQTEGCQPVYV

c1cncc(-c2cccc(Nc3nccc(NC4CCCCC4)n3)c2)c1  remaining binding (binding; competition with immobilised ligand; 10 µM): 12%
CN(CCCC(F)(F)F)c1nccc(-c2cnn3ncccc23)n1  remaining binding (binding; 1 µM): 100%
O=C(c1ccc(Nc2ncc(Cl)c(-c3ccc(Cl)s3)n2)cc1)N1CCC(N2CCCC2)CC1  remaining binding (binding; competition with immobilised ligand; 1 µM): 3.8%
COc1cc(-c2cn(C3CCc4ccccc4N(CC(F)(F)F)C3=O)nn2)ccc1-n1ccc(C)n1 (centres unmarked)  remaining binding (cell-free assay; competition with immobilised ligand; 1 µM): 69%
c1cnn2ncc(-c3ccnc(N4CCC45COC5)n3)c2c1  remaining binding (binding; 1 µM): 88%
O=C(Nc1c[nH]nc1C(=O)NC1CCNCC1)c1cc(F)cc(F)c1  remaining binding (binding; competition with immobilised ligand; 1 µM): 94%
CN(c1nccc(-c2cnn3ncccc23)n1)C1CC1  remaining binding (binding; 1 µM): 100%
O=C1CCc2cc(Nc3cc(OC4CCOCC4)c([N+](=O)[O-])cc3Cl)ccc2N1  remaining binding (cell-free assay; competition with immobilised ligand; 1 µM): 80%
CN(C)c1nccc(-c2cnc3ncccn23)n1  remaining binding (binding; 1 µM): 79%
CCCNc1nc(C#Cc2ccc(Cl)s2)nc2c1ncn2[C@H]1[C@H](O)[C@H](O)[C@]2(C(=O)NC)C[C@H]12  remaining binding (binding; competition with immobilised ligand; 10 µM): 26%
CN(C)CC#Cc1ccc(OCCCc2sc(N3CCc4cccc(C(=O)Nc5nc6ccccc6s5)c4C3)nc2C(=O)O)c(F)c1  remaining binding (cell-free assay; competition with immobilised ligand; 1 µM): 95%
CNC(=O)[C@@H]1CC[C@@H](n2c(-c3ccc4cnccc4c3)nc3ccc(C(=O)NCc4cccc(C(N)=O)c4)cc32)C1  remaining binding (binding; competition with immobilised ligand; 1 µM): 100%
COc1ncc2cc3ccccc3nc2c1C#N  remaining binding (cell-free assay; competition with immobilised ligand; 5 µM): 90%
C[C@@]1(Cc2ccc(C#N)cc2)C(=O)N(c2cc(Cl)cc(Cl)c2)c2ncc(C(=O)NC3(c4nc(C5CCC5)no4)CC3)n21  remaining binding (cell-free assay; competition with immobilised ligand; 1 µM): 92%
C[C@@H]1CCN(c2nccc(-c3cnn4ncccc34)n2)C1  remaining binding (binding; 1 µM): 93%
O=C(NCCCN1CCOCC1)c1ccc(Nc2nccc(-c3cc4ccccc4s3)n2)cc1  remaining binding (binding; competition with immobilised ligand; 1 µM): 100%
CS(=O)(=O)NCC[C@H](NC(=O)c1cncc2c1cnn2-c1ccc(F)cc1)c1ccnc(S(C)(=O)=O)c1  remaining binding (cell-free assay; competition with immobilised ligand; 1 µM): 97%
FC(F)(F)Oc1cccc(-c2cnc3ccc(-c4ccncc4)nn23)c1  remaining binding (cell-free assay; competition with immobilised ligand; 5 µM): 38%
FC(F)(F)c1ccc2c(c1)nc(-c1cccnc1)n2C1CC1  remaining binding (cell-free assay; competition with immobilised ligand; 1 µM): 100%
CC1CCCN1c1nccc(-c2cnn3ncccc23)n1 (centres unmarked)  remaining binding (binding; 1 µM): 100%
